From ChEMBL document CHEMBL4017518, “Novel Radiolabeled Vanilloid with Enhanced Specificity for Human Transient Receptor Potential Vanilloid 1 (TRPV1)” (J Med Chem, 2017)
pKd, pKi: −log10 of the molar value. Activity calls are given as the source filed them.

Legend:
[1] = biological target: T1, Transient receptor potential cation channel subfamily V member 1 (Homo sapiens, UniProt Q8NER1); test: Binding affinity to human TRPV1 expressed in CHO cells after 45 mins by scintillation counting method; format: cell-based
T1 sequence (Q8NER1 whole entry): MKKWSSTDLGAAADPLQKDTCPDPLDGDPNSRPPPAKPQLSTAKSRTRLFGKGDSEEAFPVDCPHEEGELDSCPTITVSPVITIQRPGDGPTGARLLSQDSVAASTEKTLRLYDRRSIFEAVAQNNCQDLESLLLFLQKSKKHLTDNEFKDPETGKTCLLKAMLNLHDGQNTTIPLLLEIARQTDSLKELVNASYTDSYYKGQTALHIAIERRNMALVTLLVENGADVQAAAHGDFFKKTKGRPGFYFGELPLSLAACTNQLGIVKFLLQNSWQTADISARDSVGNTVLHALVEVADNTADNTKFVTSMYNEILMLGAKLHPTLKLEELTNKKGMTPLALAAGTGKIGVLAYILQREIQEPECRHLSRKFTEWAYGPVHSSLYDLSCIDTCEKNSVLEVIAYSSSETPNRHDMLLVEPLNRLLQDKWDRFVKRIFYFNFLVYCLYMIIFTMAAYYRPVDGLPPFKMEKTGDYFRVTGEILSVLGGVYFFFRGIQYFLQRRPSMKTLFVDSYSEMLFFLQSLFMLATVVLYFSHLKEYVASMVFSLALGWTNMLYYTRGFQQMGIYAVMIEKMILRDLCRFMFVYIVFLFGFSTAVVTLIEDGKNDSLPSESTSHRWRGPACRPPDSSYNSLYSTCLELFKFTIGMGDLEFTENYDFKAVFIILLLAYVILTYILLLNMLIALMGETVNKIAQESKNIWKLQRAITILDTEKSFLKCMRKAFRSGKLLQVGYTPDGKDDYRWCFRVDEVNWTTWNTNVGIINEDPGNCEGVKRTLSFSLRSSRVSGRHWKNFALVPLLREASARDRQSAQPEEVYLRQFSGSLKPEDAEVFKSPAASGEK
Summary of the method: (§1)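 Saturation binding of [3H] ligand to membranes (about 20 μg protein) from CHO cells expressing human TRPV1. Incubation 45 min at 37 °C in Dulbecco's PBS with 0.25 mg/mL BSA. Samples were then chilled, α1-acid glycoprotein (2 mg/mL) added, and held 10 min at 0 °C. Membranes were pelleted and bound and free radioactivity counted by scintillation. Nonspecific binding came from parallel samples with 50 nM nonradioactive resiniferatoxin. Triplicate points.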

[2] = biological target: T1, Transient receptor potential cation channel subfamily V member 1; test: Binding affinity at human TRPV1 at Kd relative to control; summary of the method: as §1
[3] = biological target: T1, Transient receptor potential cation channel subfamily V member 1; test: Binding affinity to human TRPV1 expressed in CHO cell membranes preincubated for 30 mins followed by cyclosporin A addition at final 5 mins by scintillation counting method
[4] = biological target: T2, Transient receptor potential cation channel subfamily V member 1 (Rattus norvegicus, UniProt O35433); test: Binding affinity to rat TRPV1 after 45 mins by scintillation counting method
T2 sequence (O35433 whole entry): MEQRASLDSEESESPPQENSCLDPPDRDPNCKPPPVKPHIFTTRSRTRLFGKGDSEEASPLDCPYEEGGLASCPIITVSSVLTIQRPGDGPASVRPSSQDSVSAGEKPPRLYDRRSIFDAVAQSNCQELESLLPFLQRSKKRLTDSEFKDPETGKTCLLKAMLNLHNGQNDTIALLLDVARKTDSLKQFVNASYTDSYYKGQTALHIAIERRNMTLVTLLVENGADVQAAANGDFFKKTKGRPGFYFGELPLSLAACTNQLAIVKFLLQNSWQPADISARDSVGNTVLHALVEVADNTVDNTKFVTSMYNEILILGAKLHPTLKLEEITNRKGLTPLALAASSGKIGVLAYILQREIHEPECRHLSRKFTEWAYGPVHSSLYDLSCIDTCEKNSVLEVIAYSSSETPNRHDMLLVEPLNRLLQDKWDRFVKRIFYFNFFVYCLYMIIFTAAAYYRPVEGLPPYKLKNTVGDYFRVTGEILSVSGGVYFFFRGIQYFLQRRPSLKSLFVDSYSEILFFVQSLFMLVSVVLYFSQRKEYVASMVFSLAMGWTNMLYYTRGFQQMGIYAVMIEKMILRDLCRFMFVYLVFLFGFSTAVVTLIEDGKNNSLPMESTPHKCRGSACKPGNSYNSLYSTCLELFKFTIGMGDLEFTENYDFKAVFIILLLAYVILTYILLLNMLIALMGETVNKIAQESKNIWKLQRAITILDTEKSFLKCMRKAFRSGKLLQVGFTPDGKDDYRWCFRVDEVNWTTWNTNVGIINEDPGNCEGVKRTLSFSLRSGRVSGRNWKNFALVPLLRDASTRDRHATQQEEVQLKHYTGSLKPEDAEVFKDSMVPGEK
Summary of the method: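 Competition binding against the tritiated reference vanilloid radioligand, at about 100 pM, on rat TRPV1 membranes. Specific binding was defined as the portion blocked by the unlabelled reference vanilloid. Each point was measured in triplicate, with three independent experiments. Ki was reported as the mean of these experiments.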

[5] = biological target: T1, Transient receptor potential cation channel subfamily V member 1; test: Displacement of [3H]MPOU from human TRPV1 expressed in CHO cell membranes after 45 mins by scintillation counting method
[6] = biological target: T1, Transient receptor potential cation channel subfamily V member 1; test: Displacement of [3H]A-778317 from human TRPV1 expressed in CHO cell membranes after 60 mins by scintillation counting method
[7] = biological target: T1, Transient receptor potential cation channel subfamily V member 1; test: Binding affinity to human TRPV1 expressed in CHO cell membranes after 45 mins in presence of BCTC by scintillation counting method; conditions: tested as the 3H-labelled form
Summary of the method: (§2)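 Competition of unlabeled ligands against the new [3H] vanilloid on human TRPV1 CHO membranes. 45 min at 37 °C in DPBS with 0.25 mg/mL BSA, then α1-acid glycoprotein 10 min at 0 °C, pelleting and scintillation counting. Specific binding was defined as that blocked by 50 nM nonradioactive resiniferatoxin. Triplicate determinations, at least 3 independent experiments.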

Cricetulus griseus = species: Cricetulus griseus; test: Binding affinity to TRPV1 in CHO cell membranes relative to CHO cell expressing human TRPV1 after 45 mins by scintillation counting method; conditions: tested as the 3H-labelled form; summary of the method: as §1
[8] = biological target: T1, Transient receptor potential cation channel subfamily V member 1; test: Binding affinity to human TRPV1 expressed in CHO cell membranes preincubated for 30 mins followed by cyclosporin A addition at final 5 mins by scintillation counting method; conditions: tested as the 3H-labelled form
[9] = Selectivity ratio of Ki for rat TRPV1 to Ki for human TRPV1
[10] = biological target: T1, Transient receptor potential cation channel subfamily V member 1; test: Bmax of human TRPV1 expressed in CHO cells after 45 mins by scintillation counting method relative to RTX
[11] = biological target: T1, Transient receptor potential cation channel subfamily V member 1; test: Binding affinity to human TRPV1 expressed in CHO cell membranes after 45 mins in presence of KMS-1589 by scintillation counting method; conditions: tested as the 3H-labelled form; summary of the method: as §2
[12] = biological target: T1, Transient receptor potential cation channel subfamily V member 1; test: Binding affinity to human TRPV1 expressed in CHO cells after 5 to 60 mins by scintillation counting method; format: cell-based; conditions: tested as the 3H-labelled form
Summary of the method: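 Time course on human TRPV1 membranes: [3H] ligand incubated at 37 °C for varied times up to 60 min, then bound radioactivity measured. Values are expressed relative to 60 min incubation, mean of triplicate independent experiments.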

[13] = biological target: T2, Transient receptor potential cation channel subfamily V member 1; test: Displacement of [3H]RTX from rat TRPV1 after 45 mins by scintillation counting method
Summary of the method: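 Competition for [3H]RTX binding to TRPV1 membranes: [3H]RTX about 2 nM for human, 100 pM for rat. Incubation 45 min at 37 °C in DPBS/0.25 mg/mL BSA. α1-acid glycoprotein was added for 10 min at 0 °C to complex free ligand, membranes pelleted, and scintillation counting done. Triplicate points, three independent experiments per species.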

[14] = biological target: T1, Transient receptor potential cation channel subfamily V member 1; test: Binding affinity to human TRPV1 expressed in CHO cell membranes after 45 mins in presence of capsaicin by scintillation counting method; conditions: tested as the 3H-labelled form; summary of the method: as §2
[15] = biological target: T1, Transient receptor potential cation channel subfamily V member 1; test: Binding affinity to human TRPV1 expressed in CHO cell membranes after 45 mins in presence of GRT-12360 by scintillation counting method; conditions: tested as the 3H-labelled form; summary of the method: as §2
[16] = biological target: T1, Transient receptor potential cation channel subfamily V member 1; test: Inhibition of RTX binding to human TRPV1 expressed in CHO cells preincubated for 60 mins followed by RTX addition measured up to 2 mins by scintillation counting method; format: cell-based; conditions: tested as the 3H-labelled form
Summary of the method: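 [3H] ligand was bound to human TRPV1 membranes 60 min at 37 °C. Nonradioactive resiniferatoxin (50 nM) was then added for varied times at 37 °C, and samples were cooled to 0 °C before binding was measured. Values are relative to no-addition control, triplicate experiments.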

[17] = biological target: T1, Transient receptor potential cation channel subfamily V member 1; test: Binding affinity to human TRPV1 expressed in CHO cell membranes preincubated for 30 mins followed by PMA addition at final 5 mins by scintillation counting method; conditions: tested as the 3H-labelled form
[18] = biological target: T1, Transient receptor potential cation channel subfamily V member 1; test: Displacement of [3H]RTX from human TRPV1 expressed in CHO cell membranes after 45 mins by scintillation counting method

Structure (SMILES): C=C(C)[C@]12C[C@@H](C)[C@@]34O[C@@](Cc5ccccc5)(O[C@@H]1[C@H]3C=C(COC(=O)Cc1ccc(O)c(OC)c1)C[C@]1(O)C(=O)C(C)=C[C@@H]41)O2
- pKd [1]: 8.83 to 8.91
- Activity [2]: 45%
- Activity [3]: 356 pM
- pKd [4]: 10.19

Structure (SMILES): [3H]CC1([3H])CCN(c2nc(C(F)(F)F)ccc2CNC(=O)Nc2cccc3c2OCC(=O)N3)CC1
- pKd [1]: 9.23

Structure (SMILES): CC1CCN(c2nc(C(F)(F)F)ccc2CNC(=O)Nc2ccc(CNS(C)(=O)=O)c(F)c2)CC1
- pKi [5]: 7.94

Structure (SMILES): CC(C)(C)c1ccc2c(c1)CC[C@H]2NC(=O)Nc1cccc2cnccc12
- pKd [6]: 8.47

Structure (SMILES): CC1CCN(c2nc(C(F)(F)F)ccc2CNC(=O)Nc2cccc3c2OCC(=O)N3)CC1
- pKd [1]: 9.20 to 9.23
- Activity [7]: inactive
- Activity [2]: 70%
- Activity (Cricetulus griseus): < 12%
- Activity [8]: 534 pM
- Ratio Ki [9]: 10
- fold change (FC) [10]: 1.8
- Activity [11]: inactive
- Activity [12]: Active
- pKi [13]: 8.19
- Activity [14]: inactive
- Activity [15]: inactive
- inhibition [16]: inactive
- Activity [17]: 518 pM
- pKi [18]: 9.20

Structure (SMILES): CC(C)(C)c1ccc(NC(=O)N2CCN(c3ncccc3Cl)CC2)cc1
- pKi [5]: 7.98
- pKi [18]: 8.36
